SIRT5 inh – SIRT5 desuccinylase inhibitors, primary screen, biochemical, fluorescence imaging, single point, set 5; Purified SirT5, succinyl-peptide AMC, trypsin-coupled fluorescence; actives 1.1% (n = 330,000); inhibition, % at 15 µM; NAD-dependent protein deacylase sirtuin-5, mitochondrial (Homo sapiens), Q9NXA8; in the data active = inhibition above about 15%
Target sequence (Q9NXA8 whole entry, looked up): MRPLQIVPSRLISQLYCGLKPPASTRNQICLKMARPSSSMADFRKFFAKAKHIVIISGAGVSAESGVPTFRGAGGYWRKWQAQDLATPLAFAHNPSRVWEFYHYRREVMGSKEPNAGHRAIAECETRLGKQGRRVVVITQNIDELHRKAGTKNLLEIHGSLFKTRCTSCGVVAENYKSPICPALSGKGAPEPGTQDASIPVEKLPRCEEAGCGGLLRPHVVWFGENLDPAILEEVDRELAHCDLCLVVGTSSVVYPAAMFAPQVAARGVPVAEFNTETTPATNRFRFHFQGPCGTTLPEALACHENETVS
S100A4 inh HTS – inhibitors of S100A4-myosin IIA peptide binding, primary screen, biochemical, fluorescence polarization, TAMRA-MyoIIA peptide. Protein S100-A4 (Homo sapiens), P26447. inhibition, % at 10.7 µM. actives 0.14% (n = 360,000);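 active = mean inhibition of at least 70% across replicates, with every replicate also reaching that level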
Target sequence (P26447 whole entry, looked up): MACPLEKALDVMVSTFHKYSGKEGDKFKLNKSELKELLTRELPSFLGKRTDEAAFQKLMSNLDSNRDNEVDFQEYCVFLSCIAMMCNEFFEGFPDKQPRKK
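Material: human S100A4 monomer with TAMRA-labelled myosin IIA peptide; buffer or medium: HEPES pH 7.2 with CaCl2, KCl, NaCl, DTT, Triton; compound dosing: one concentration per compound; schedule: 5 min incubation before reading; benchmarks: neutral control DMSO, positive control TFP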
miR-122 sensor – miR-122 Renilla sensor signal increase in Huh7, primary screen, miR-122 inhibitor project, cell-based, single point, plate reader. AID 602342, 2012. activation (reporter increase), % at 12.5 µM. actives 0.3% (n = 340,000). Huh7 miR-122 Renilla luciferase sensor, 48 h; neutral wells = 0, positive control = 100;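 active = mean replicate activation score at least 90 and every replicate individually at or above 90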;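 also: higher luciferase means less miR-122 activity so hits act as miR-122 inhibitors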
E-selectin induc – E-selectin induction in HUVECs, primary screen, imaging, HUVEC, immunofluorescence imaging, single point | P16581 | normalized: neutral wells 0, TNF-alpha wells 100 | activation, % at 7.58 µM | actives 0.37% (n = 260,000) | AID 686992, 2013;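 active = mean E-selectin-positive cell signal at least 10% of the positive control, reached in at least 60% of replicates, without over 20% cell loss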
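Read-out basis: % PE-positive cells; Test system: HUVEC primary endothelial cells; Technique: immunofluorescence imaging; Dosing: single-point compound dose.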
FGF22 binding – binders of human FGF22 protein, primary screen, FGF22 synaptogenesis inhibitor project, biophysical, thermal shift, single point; activity (Tm shift, normalised), % at 9.99 µM; recombinant FGF22 thermal shift, SYPRO orange fluorescence; percent of sucrose octasulfate shift, DMSO zero; actives 1.5% (n = 340,000); Fibroblast growth factor 22 (Homo sapiens), Q9HCT0;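 active = mean Tm shift, scaled 0 neutral to 100 positive control, at about 1.3% or above, every replicate too, limit read from the data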
Target sequence (Q9HCT0 whole entry, looked up): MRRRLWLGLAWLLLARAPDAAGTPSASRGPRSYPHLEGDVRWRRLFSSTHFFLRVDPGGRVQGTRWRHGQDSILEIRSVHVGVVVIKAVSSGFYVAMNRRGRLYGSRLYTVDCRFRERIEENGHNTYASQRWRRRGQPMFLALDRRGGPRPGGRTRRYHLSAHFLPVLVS
Hits are given with their value; - = inactive; . = no result given; ! = a repeat was not active. Sampled rows, rich in hits. Any-hit rate of the full collection: about 2.5%.

SMILES	SIRT5 inh	S100A4 inh HTS	miR-122 sensor	E-selectin induc	FGF22 binding
CCOCC(=O)Nc1ccccc1C(=O)N1CCOCC1	-	-	.	.	44.1
COc1ccc(NC(=O)N(C)C[C@H]2Oc3c(NS(C)(=O)=O)cccc3C(=O)N([C@@H](C)CO)C[C@H]2C)cc1	33	-	-	.	-
CCOC(=O)N1C2=NC(C(=O)OC)=C(C(=O)OC)[C@@H]3Nc4ccccc4[C@]23C[C@H]1C(=O)OC	.	-	-	-	-
COc1ccccc1-n1c(SCC(=O)O)nc2c(sc(=S)n2-c2ccccc2C)c1=O	-	-	.	43	-
CCN(Cc1ccncc1)C(=O)CCc1nnc(CCc2ccccc2OC)o1	-	-	.	-	-
CS(=O)(=O)c1ccc(Cl)c(NC(=O)Cc2c(Cl)cccc2Cl)c1	-	-	-	.	-
COc1ccc(/C=N/NC(=O)c2snnc2C)c(OC)c1OC	-	-	-	-	43
C[C@@H]1CN([C@@H](C)CO)C(=O)c2cc(Br)cnc2O[C@H]1CN(C)C(=O)C1CCCCC1	18!	-	-	-	-
COCC#Cc1ccc2c(c1)O[C@H](CN(C)Cc1ccccc1)[C@@H](C)CN([C@@H](C)CO)S2(=O)=O	-	-	-	-	-
C[C@@H]1CN([C@@H](C)CO)C(=O)c2cccc(NC(=O)C3CC3)c2O[C@@H]1CN(C)C(=O)Nc1cccc2ccccc12	-	-	-	-	-
Cc1cccc(C(=O)NNC(=O)c2ccco2)c1	-	-	.	-	43
O=C(Nc1nnc(S(=O)(=O)N2CCCCCC2)s1)c1ccccc1Br	-	-	-	-	-
O=c1[nH]c2ccccc2nc1/C=C/c1ccc(F)cc1	-	-	-	.	43.0
O=C(c1c(F)cccc1F)N(Cc1ccccc1)Cc1ccccc1	-	-	-	32	-
COc1ccc(CCN(C)C2CCCN(S(=O)(=O)N(C)C)C2)cc1OC (stereo not given)	15	-	-	.	-
COc1ccccc1/C=C1\C(=O)Nc2ccccc21	16	-	-	.	-
O=C(C[C@@H]1C[C@@H]2c3cc(NC(=O)Cc4ccncc4)ccc3O[C@@H]2[C@H](CO)O1)NCc1ccccn1	-	-	-	-	-
Cc1c(C(=O)NCc2ccccn2)oc2ccc(S(=O)(=O)N3CCC4(CC3)OCCO4)cc12	-	-	.	-	43
O=C(Cc1c[nH]c2ccccc12)N1CCN(S(=O)(=O)c2ccc(F)cc2)CC1	.	-	-	-	-
COc1ccc(S(=O)(=O)Nc2cc3c4c(oc3c3ccccc23)CCCC4=O)cc1	.	.	127	.	.
Cc1noc(C)c1S(=O)(=O)Nc1ccc2c(c1)C(=O)N([C@H](C)CO)C[C@@H](C)[C@H](CN(C)Cc1ccccc1)O2	-	-	-	-	-
c1ccc2c(c1)ccc1ccccc12	-	-	-	.	-
COc1ccc(NC(=O)N(C)C[C@H]2OCCCC[C@@H](C)Oc3ccc(NC(=O)CCCN(C)C)cc3C(=O)N([C@H](C)CO)C[C@H]2C)cc1	-	-	-	-	-
CCCC#Cc1ccc2c(c1)O[C@H](CN(C)C(=O)c1ccccc1F)[C@H](C)CN([C@H](C)CO)S2(=O)=O	18	-	-	-	-
CN(C)S(=O)(=O)c1ccc(Cl)c(C(=O)Nc2nc3ccccc3[nH]2)c1	-	-	-	30	-
SMILES	SIRT5 inh	S100A4 inh HTS	miR-122 sensor	E-selectin induc	FGF22 binding
COc1cccc(/C=C(/C(=O)OCC(=O)NCC2CCCO2)c2ccccc2)c1 (stereo not given)	-	-	.	-	43.0
COc1ncc(-c2ccc(N3C(c4ccsc4)=Cc4ccc(F)cc4C3CC(=O)c3ccco3)cc2)cn1 (stereo not given)	-	-	.	-	-
O=C(COC(=O)Cn1nc(-c2ccccc2)oc1=O)Nc1ccc(F)cc1	-	-	-	-	-
Cc1c(Cl)c([N+](=O)[O-])nn1Cc1ccc(C(=O)Nc2ccc(Cl)cn2)o1	.	.	-	.	.
NC(=O)Cn1cc(/C=N\NS(=O)(=O)c2ccc(F)cc2)c2ccccc21	-	-	135	.	-
O=C(C[C@@H]1C[C@H]2c3cc(NC(=O)NC4CCCC4)ccc3O[C@H]2[C@H](CO)O1)NCCN1CCCCC1	-	-	-	-	-
COC(=O)c1c(NC(C)=O)sc(C(=O)Nc2ccccc2)c1C	-	-	-	-	-
O=C(NCc1ccc(F)cc1)[C@@H]1[C@@H](CO)[C@@H]2Cn3c(cccc3=O)[C@H]1N2Cc1cccnc1	-	-	-	-	-
Cc1nc2ccccc2c(=O)n1NC(=O)c1ccc([N+](=O)[O-])cc1	-	-	.	-	43
OC[C@H]1[C@H](c2ccc(-c3ccccc3)cc2)[C@H]2CN(Cc3ccccn3)CCCCN21	-	-	-	-	-
CCOc1ccc(CN2CCN(Cc3cc4ccccc4[nH]3)CC2CCO)cc1 (stereo not given)	-	-	-	.	43.4
COc1ccc(S(=O)(=O)Nc2ccc(C)c(S(=O)(=O)N3CCOCC3)c2)cc1[N+](=O)[O-]	-	-	98	-	-
O=C(C[C@@H]1C[C@H]2c3cc(NS(=O)(=O)c4ccc(F)cc4)ccc3O[C@H]2[C@@H](CO)O1)NCc1ccccc1	-	-	-	-	-
Cc1ccc(S(=O)(=O)Nc2ccc3c(c2)C(=O)N([C@@H](C)CO)C[C@@H](C)[C@@H](CN(C)Cc2ccc(-c4ccccc4)cc2)O3)cc1	16.5	-	-	-	-
C=CCN(C(=O)c1csnn1)C(C(=O)NC1CCCCC1)c1ccc(C)cc1 (stereo not given)	-	-	-	.	-
CCOC(=O)C1(CCOC)CCN(Cc2ccncc2)CC1	-	-	.	-	43.2
O=C(C[C@@H]1C[C@@H]2c3cc(NC(=O)C4CCOCC4)ccc3O[C@@H]2[C@@H](CO)O1)NCc1cccc(F)c1	-	-	-	-	-

Bioassay records deposited in PubChem BioAssay by Broad Institute.
